Experimental findings from PubChem BioAssay AID1656 (Sanford-Burnham Center for Chemical Genomics, 2009) are described below.

Each structure is given as a SMILES string. Hit rate of the full screen: of about 240,000 compounds, about 950 (0.4%) were called active.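 The calls were made as follows: active = lipid droplet intensity inhibited by at least 50%, with more than 500 cells counted; inconclusive = wells with under 300 cells, treated as cytotoxic; inactive = the rest.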 For the sample, actives were picked, then their nearest neighbours and some compounds at random.

A short description of the experiment: oleate-induced lipid droplet accumulation in AML12 cells – imaging, high-throughput imaging, BODIPY stain, primary screen (AID 1656).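 As to cell count: cells counted across two imaged fields per well.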 Conditions: AML12 mouse hepatocytes, oleate lipid droplets, at 6.5 µM; cell count: measured here: cell count, cytotoxicity flag; inhibition: stronger effect = higher value. Summed up:
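Material – mouse AML12 hepatocyte cell line, fixed after treatment · Compound dosing – one dose, 6.5 µM compound · Times – compound with oleate, overnight · Measured by – Image-based BODIPY and DAPI two-channel analysis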
One may read the inhibition as the drop in the measured response relative to a control, in per cent. Turning to `Cc1cc(C(=O)Cn2cnc3cc([N+](=O)[O-])ccc3c2=O)c(C)n1CC1CCCO1` (configuration not stated), the cell count was 680 cells and the inhibition is -0.6% (inactive).
On to `Cc1cccc(NC(=O)c2ccc(S(=O)(=O)N(C)CC3CCCO3)cc2)c1C` (configuration not stated), for which the cell count turned out to be 678 cells and the inhibition was -9.6% (inactive).
The like results for `Cc1cccc2c1cnn2C(=O)CCC(=O)NC1CCCCC1` were, in that order, 740 cells and -7.9% (inactive).
The like results for `CCCCN1C(=O)/C(=C2/C=CC=CN2C)SC1=S` were, in that order, 765 cells and -17.5% (inactive).
The like results for `C=CCSc1nnc(N2C(=O)C(O)=C(C(=O)c3ccco3)C2c2ccc(F)cc2)s1` (configuration not stated) were, in that order, 710 cells and -21.4% (inactive).
As for `CC(=O)N1c2ccc(S(=O)(=O)N3CCC(C(=O)N4CCN(c5ccccc5)CC4)CC3)cc2CC1C` (configuration not stated), the cell count was determined as 669 cells and the inhibition was -1.7% (inactive).
Turning to `COc1ccc(-c2csc(-c3cccs3)n2)cc1OC`, the cell count is 713 cells and the inhibition was 8.5% (inactive).
The corresponding values for `CN(CC1CCCN(CCc2cccc(C(F)(F)F)c2)C1)C(=O)c1ccc2nc[nH]c2c1` (configuration not stated) are 744 cells and -11.4% (inactive).
The corresponding values for `CCCCN(CCCC)CCCNC(=O)CN1C(=O)COc2ccc(S(=O)(=O)N3CCC(C)CC3)cc21` are 789 cells and 10.1% (inactive).
Turning to `Cc1cc(Nc2ccc(N3CCOCC3)cc2)c2cccc(C)c2n1`, the cell count is 761 cells and the inhibition is 11.3% (inactive).
Take `CCC1=C(C(=O)OC)C(c2cc(OC)ccc2OC)C(C#N)=C(N)O1` (configuration not stated): the cell count came to 697 cells and the inhibition was -12.3% (inactive).
The like results for `Cc1ccc(-n2nc3c(=O)n(C(C)C(=O)NCc4ccc5c(c4)OCO5)nc(C)c3c2C)cc1` (configuration not stated) were, in that order, 665 cells and 15.4% (inactive).
The like results for `CC(C)c1ccc(NC2CCCN(C(=O)c3ccncc3)C2)cc1` (configuration not stated) were, in that order, 631 cells and -2.4% (inactive).
The corresponding values for `COc1ccc(OC)c(CNC(=O)CCc2nc(-c3cccs3)no2)c1` are 746 cells and -2% (inactive).
In the case of `O=C(c1ccccc1)N1N=C(c2ccccc2O)CC1c1ccc(Br)cc1` (configuration not stated), the cell count amounted to 868 cells and the inhibition is 1.5% (inactive).
The corresponding values for `COc1ccc(CCNC(=O)CCc2cn(C)c3ccccc23)c(OC)c1` are 811 cells and 15.9% (inactive).
The like results for `C(=N\N1CCN(c2ccccn2)CC1)/C1=C(N2CCOCC2)C(=C/c2ccccc2)/CC1` were, in that order, 680 cells and -4.6% (inactive).
As for `COc1ccc(/C=N/N=C2/C(=O)Nc3ccccc32)cc1O`, the cell count is 676 cells and the inhibition was 9.7% (inactive).
The corresponding values for `Cc1ccc(-c2csc(NC(=O)Cc3cccs3)n2)cc1C` are 732 cells and 12.4% (inactive).
Take `O=S(=O)(c1ccc(Br)cc1)c1nc(-c2ccccc2)oc1N1CCOCC1`: the cell count stood at 610 cells and the inhibition is -17.8% (inactive).
The like results for `COc1ccc(Cl)cc1NC(=O)CN(C)C(=O)CCCc1c[nH]c2ccccc12` were, in that order, 812 cells and 53.5% (active).
The corresponding values for `COc1ccc(OC)c(-c2csc(-c3cccs3)n2)c1` are 816 cells and 69.1% (active).
Turning to `CCCSc1nc2sc3c(c2c(=O)n1-c1ccc(OC)cc1)CCN(C)C3`, the cell count amounted to 816 cells and the inhibition was 11.2% (inactive).
The like results for `Cc1cc(N2CCCC2)n2nc(C)c(-c3ccccc3)c2n1` were, in that order, 697 cells and 51.4% (active).
The corresponding values for `CCOc1ccc(CCNC(=O)C2=C(C)C(=O)OC23CCC(C)CC3)cc1OCC` (configuration not stated) are 788 cells and 17.6% (inactive).
The like results for `CC(=O)Nc1cccc(Nc2nc(-c3cccs3)nc3ccccc23)c1` were, in that order, 775 cells and 2.7% (inactive).
For `COc1cccc(N(CC(=O)NC2CCCCCC2)S(=O)(=O)c2ccccc2)c1`, the cell count stood at 750 cells and the inhibition was 2.3% (inactive).
The like results for `COc1ccc(N(CC(=O)Nc2cc(OC)cc(OC)c2)S(=O)(=O)c2c(C)n[nH]c2C)cc1` were, in that order, 704 cells and -4% (inactive).
The corresponding values for `O=C(NCCCN1CCOCC1)c1cc(-c2ccccc2F)no1` are 726 cells and 6.3% (inactive).
Turning to `COc1cccc(/C=C(/CC(=O)Nc2ccc(N3CCOCC3)cc2)c2nc3ccccc3s2)c1`, the cell count worked out at 578 cells and the inhibition was 77.8% (active).
The like results for `COc1ccc(Oc2cn[nH]c2-c2ccc(OC)cc2O)cc1` were, in that order, 836 cells and -10.9% (inactive).
The like results for `CN(CC1CCCO1)S(=O)(=O)c1ccc(C(=O)Nc2ccc(F)cc2)cc1` (configuration not stated) were, in that order, 687 cells and -1.2% (inactive).
The corresponding values for `Cc1ccc(NC(=O)O/N=C/c2cccc([N+](=O)[O-])c2)cc1` are 427 cells and -4.6% (inactive).
As to `CC(C)c1ccc2oc(=O)cc(CN3CCN(Cc4ccccc4)CC3)c2c1`, the cell count was 850 cells and the inhibition was -0.8% (inactive).
In the case of `COc1ccccc1CNC(=O)[C@@H]1CCCN1C(=O)[C@@H]1Cc2ccccc2CN1C(=O)OC(C)(C)C`, the cell count turned out to be 737 cells and the inhibition is -4.8% (inactive).
The like results for `CCCc1cc(=O)oc2cc(OCC(=O)Nc3ccc(CN4CCOCC4)cc3)c(Cl)cc12` were, in that order, 636 cells and -0.7% (inactive).
The corresponding values for `Cc1cc(CN(C)C(=O)c2cc(COc3ccc(C)c(C)c3)on2)n[nH]1` are 697 cells and -6.7% (inactive).
The corresponding values for `O=C(CCCN1C(=O)/C(=C\c2ccco2)SC1=S)Nc1cccc2ccccc12` are 553 cells and -6.6% (inactive).
Turning to `O=c1[nH]cccc1-c1nc2ccccc2n1Cc1ccc(Cl)cc1`, the cell count stood at 844 cells and the inhibition was 10.1% (inactive).
The like results for `O=C(Cn1cnc2cc([N+](=O)[O-])ccc2c1=O)NC(=O)NCc1ccccc1` were, in that order, 618 cells and -1% (inactive).
As to `CS(=O)(=O)N(CC(=O)N1CCOCC1)c1cccc(Cl)c1Cl`, the cell count turned out to be 792 cells and the inhibition is -9.9% (inactive).
The corresponding values for `Cc1nn(C(C)C(=O)NCCC2=CCCCC2)c(=O)c2nn(-c3ccccc3)c(C)c12` (configuration not stated) are 685 cells and -3.8% (inactive).
Consider `COc1ccc(NC(=O)NCCN2CCN(c3ccc(C)cc3)CC2)c(Cl)c1`, for which the cell count was 800 cells and the inhibition is -0.4% (inactive).
The like results for `CCOCCCN(C)C1CCN(C(=O)c2oc3ccccc3c2NC(=O)COc2cccc(C)c2)CC1` were, in that order, 640 cells and -24.8% (inactive).
The like results for `CCn1cc(S(=O)(=O)c2cccc(C)c2)c(=O)c2cc(F)c(N3CCN(C)CC3)cc21` were, in that order, 738 cells and 7.2% (inactive).
The like results for `N#C/C(=C/c1ccc(N2CCOCC2)o1)C(=O)N1CCOCC1` were, in that order, 636 cells and -9.6% (inactive).
On to `Cc1cc(C(=O)NC2CCCc3c2cnn3-c2cccc(C)c2C)c(C)o1` (configuration not stated), for which the cell count is 865 cells and the inhibition is 59.9% (active).
The like results for `CCOC(=O)N1CCN(C(=O)c2ccc3c(=O)n(CCc4ccc(OC)c(OC)c4)c(=O)[nH]c3c2)CC1` were, in that order, 684 cells and 16.5% (inactive).
The like results for `COC(=O)C1=CN(c2ccc(F)c(F)c2)C=C(C(=O)OC)C1c1ccc([N+](=O)[O-])cc1` were, in that order, 825 cells and -1.4% (inactive).
The like results for `N#C/C(=C\C1=C(N2CCOCC2)C(=C\c2ccccc2)/CC1)C(=O)Nc1ccccc1F` were, in that order, 430 cells and 56.4% (active).
Consider `COc1ccccc1CNC(=O)C1CCN(S(=O)(=O)c2ccc3c(c2)CC(C)N3C(=O)C2CC2)CC1` (configuration not stated), for which the cell count amounted to 719 cells and the inhibition was -4.5% (inactive).
